Experimental data from ChEMBL document CHEMBL1142170, “Mechanism of activation of beta-D-2'-deoxy-2'-fluoro-2'-c-methylcytidine and inhibition of hepatitis C virus NS5B RNA polymerase” (Antimicrob Agents Chemother, 2007).

Experiments:
Format in all cases: cell-based
[1] = substrate: O=c1ccn([C@@H]2O[C@H](CO)[C@@H](O)[C@H]2O)c(=O)[nH]1; assay: Ratio of Kcat to Km for UCK1 activity expressed in Huh7 cells; conditions: Homo sapiens; Huh-7
Summary of the method: (§1)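 His-tagged human UCK-1 cloned from Huh-7 cells, assayed at 25°C by pyruvate kinase/lactate dehydrogenase coupling, NADH oxidation at 340 nm. Buffer 64 mM Tris-HCl pH 7.5, 1 mM ATP, Mg2+, phosphoenolpyruvate. Enzyme 41 nM, or 410 nM for 2′-C-methyl cytidines. Substrate concentration varied. Steady-state parameters reported as mean ± SD.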

[2] = substrate: O=c1ccn([C@@H]2O[C@H](CO)[C@@H](O)[C@H]2O)c(=O)[nH]1; assay: Activity of human UCK1 expressed in Huh7 cells assessed as phosphorylation by coupled enzyme assay; conditions: Huh-7; summary of the method: as §1
[3] = substrate: C[C@@]1(F)[C@H](O)[C@@H](COP(=O)(O)O)O[C@H]1n1ccc(N)nc1=O; assay: (§2) Ratio of Kcat to Km for YMPK activity expressed in Huh7 cells; conditions: Homo sapiens; Huh-7
Summary of the method: (§3)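 Human YMPK cloned from Huh-7 cells, 37°C, coupled pyruvate kinase/lactate dehydrogenase assay following NADH at 340 nm. Tris-HCl pH 7.5, 1 mM ATP, MgCl2. Enzyme 80 nM with natural monophosphates, 200 nM with the analog monophosphate. Monophosphate substrate concentration varied, steady-state parameters as mean ± SD.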

[4] = substrate: Nc1ccn([C@@H]2O[C@H](COP(=O)(O)O)[C@@H](O)[C@H]2O)c(=O)n1; assay: as §2; conditions: Homo sapiens; Huh-7; summary of the method: as §3
[5] = substrate: Nc1ccn([C@H]2C[C@H](O)[C@@H](COP(=O)(O)O)O2)c(=O)n1; assay: as §2; conditions: Homo sapiens; Huh-7; summary of the method: as §3
[6] = substrate: O=c1ccn([C@@H]2O[C@H](COP(=O)(O)O)[C@@H](O)[C@H]2O)c(=O)[nH]1; assay: as §2; conditions: Homo sapiens; Huh-7; summary of the method: as §3
[7] = substrate: C[C@@]1(F)[C@H](O)[C@@H](COP(=O)(O)O)O[C@H]1n1ccc(N)nc1=O; assay: (§4) Activity of human YMPK expressed in Huh7 cells assessed as phosphorylation by coupled enzyme assay; conditions: Huh-7; summary of the method: as §3
[8] = substrate: Nc1ccn([C@@H]2O[C@H](COP(=O)(O)O)[C@@H](O)[C@H]2O)c(=O)n1; assay: as §4; conditions: Huh-7; summary of the method: as §3
[9] = substrate: Nc1ccn([C@H]2C[C@H](O)[C@@H](COP(=O)(O)O)O2)c(=O)n1; assay: as §4; conditions: Huh-7; summary of the method: as §3
[10] = substrate: O=c1ccn([C@@H]2O[C@H](COP(=O)(O)O)[C@@H](O)[C@H]2O)c(=O)[nH]1; assay: as §4; conditions: Huh-7; summary of the method: as §3

Protein | kcat/Km [1] [M⁻¹ s⁻¹] | Km [2] [µM] | kcat [2] [s⁻¹] | kcat/Km [3] [M⁻¹ s⁻¹] | kcat/Km [4] [M⁻¹ s⁻¹] | kcat/Km [5] [M⁻¹ s⁻¹] | kcat/Km [6] [M⁻¹ s⁻¹] | kcat [7] [s⁻¹] | Km [8] [µM] | kcat [8] [s⁻¹] | Km [9] [µM] | kcat [9] [s⁻¹] | Km [10] [µM] | kcat [10] [s⁻¹]
Uridine-cytidine kinase 1 (Homo sapiens), Q9HA47 (protein) MASAGGEDCESPAPEADRPHQRPFLIGVSGGTASGKSTVCEKIMELLGQNEVEQRQRKVVILSQDRFYKVLTAEQKAKALKGQYNFDHPDAFDNDLMHRTLKNIVEGKTVEVPTYDFVTHSRLPETTVVYPADVVLFEGILVFYSQEIRDMFHLRLFVDTDSDVRLSRRVLRDVRRGRDLEQILTQYTTFVKPAFEEFCLPTKKYADVIIPRGVDNMVAINLIVQHIQDILNGDICKWHRGGSNGRSYKRTFSEPGDHPGMLTSGKRSHLESSSRPH | 1300 | 407 | 0.51 |  |  |  |  |  |  |  |  |  |  | 
UMP-CMP kinase (Homo sapiens), P30085 (protein) MKPLVVFVLGGPGAGKGTQCARIVEKYGYTHLSAGELLRDERKNPDSQYGELIEKYIKEGKIVPVEITISLLKREMDQTMAANAQKNKFLIDGFPRNQDNLQGWNKTMDGKADVSFVLFFDCNNEICIERCLERGKSSGRSDDNRESLEKRIQTYLQSTKPIIDLYEEMGKVKKIDASKSVDEVFDEVVQIFDKEG |  |  |  | 12000 | 540000 | 36000 | 540000 | 3.3 | 56 | 30 | 837 | 30 | 151 | 81
